Experimental data reported in ChEMBL document CHEMBL4346672, “Antimicrobial and KPC/AmpC inhibitory activity of functionalized benzosiloxaboroles” (Eur J Med Chem, 2019).
Values after ≈ are worked out from the molar mass of the structure shown. Active and inactive are the calls of the source. The calls are words filed in the database; no cut-off is given here.

How the values were obtained:
Staphylococcus aureus [1] = assay: Antibacterial activity against Staphylococcus aureus ATCC 6538P assessed as diameter of zone inhibition measured after 18 hrs by CLSI disc diffusion method; assay type: functional
Procedure, shortened: (§1)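 Disc diffusion on Mueller-Hinton II agar. Compounds dissolved in DMSO. Strains stored at -80 °C and subcultured twice on tryptic soy agar before testing. Inhibition zones read after 35 °C, 18 h.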

Serratia marcescens = assay: Antibacterial activity against Serratia marcescens ATCC 13880 measured after 18 hrs by CLSI broth dilution method; assay type: functional; conditions: ATCC 13880, 18 h
Procedure, shortened: (§2)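 Broth MIC in Mueller-Hinton II broth following CLSI, compounds dissolved in DMSO. Strains subcultured twice on tryptic soy agar before testing. Growth read after 35 °C, 18 h.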

[2] = Dissociation constant, pKa1 of compound in 0.1 M NaOH by potentiometric analysis; assay type: physicochemical
Candida albicans [3] = assay: Antifungal activity against Candida albicans ATCC 90028 assessed as decrease in fungal cell growth at 0.78 to 12.5 mg/L incubated for 24 hrs by CLSI broth dilution method; assay type: functional; conditions: ATCC 90028, 24 h
Procedure, shortened: (§3)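 Yeast broth dilution in RPMI 1640 with 2% glucose, compounds in DMSO. Yeasts pre-grown on Sabouraud dextrose agar. Growth read after 35 °C, 24 h.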

Candida parapsilosis = assay: Antifungal activity against Candida parapsilosis ATCC 22019 assessed as decrease in fungal cell growth at 0.78 to 12.5 mg/L incubated for 24 hrs by CLSI broth dilution method; assay type: functional; conditions: Lodderomyces parapsilosis, ATCC 22019, 24 h; procedure, shortened: as §3
Candida tropicalis = assay: Antifungal activity against Candida tropicalis IBA 171 assessed as decrease in fungal cell growth at 0.78 to 12.5 mg/L incubated for 24 hrs by CLSI broth dilution method; assay type: functional; conditions: IBA 171, 24 h; procedure, shortened: as §3
Pichia kudriavzevii [4] = assay: Antifungal activity against Candida krusei ATCC 6258 assessed as decrease in fungal cell growth at 0.78 to 12.5 mg/L incubated for 24 hrs by CLSI broth dilution method; assay type: functional; conditions: ATCC 6258, 24 h; procedure, shortened: as §3
Candida albicans [5] = assay: Antifungal activity against Candida albicans ATCC 90028 assessed as diameter of zone inhibition incubated for 24 hrs by CLSI disc diffusion method; assay type: functional
Procedure, shortened: (§4)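 Yeast disc diffusion on Mueller-Hinton agar supplemented with 2% glucose and 0.5 mg/L methylene blue. Compounds in DMSO. Yeasts subcultured on Sabouraud dextrose agar before testing. Zones read after 35 °C, 24 h.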

[6] = system: Meyerozyma guilliermondii; assay: Antifungal activity against Candida guilliermondii IBA 155 assessed as diameter of zone inhibition incubated for 24 hrs by CLSI disc diffusion method; assay type: functional; procedure, shortened: as §4
Pichia kudriavzevii [7] = assay: Antifungal activity against Candida krusei ATCC 6258 assessed as diameter of zone inhibition incubated for 24 hrs by CLSI disc diffusion method; assay type: functional; procedure, shortened: as §4
Saccharomyces cerevisiae = assay: Antifungal activity against Saccharomyces cerevisiae ATCC 9763 diameter of zone inhibition incubated for 24 hrs by CLSI disc diffusion method; assay type: functional
Procedure, shortened: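 Disc-diffusion run on Mueller-Hinton II agar with 2% glucose and 0.5 mg/L methylene blue, using compounds in DMSO. Yeast was precultured on Sabouraud dextrose agar (24–48 h, 30 °C). Zones read after 24 h at 35 °C.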

Staphylococcus aureus [8] = assay: Antibacterial activity against Staphylococcus aureus ATCC 6538P measured after 18 hrs by CLSI broth dilution method; assay type: functional; procedure, shortened: as §2
Enterococcus faecium [9] = assay: Antibacterial activity against Enterococcus faecium ATCC 6057 measured after 18 hrs by CLSI broth dilution method; assay type: functional; conditions: ATCC 6057, 18 h; procedure, shortened: as §2
Enterococcus faecalis = assay: Antibacterial activity against Enterococcus faecalis ATCC 29212 assessed as diameter of zone inhibition measured after 18 hrs by CLSI disc diffusion method; assay type: functional; procedure, shortened: as §1
Enterococcus faecium [10] = assay: Antibacterial activity against Enterococcus faecium ATCC 6057 assessed as diameter of zone inhibition measured after 18 hrs by CLSI disc diffusion method; assay type: functional; procedure, shortened: as §1
Bacillus subtilis = assay: Antibacterial activity against Bacillus subtilis ATCC 6633 assessed as diameter of zone inhibition measured after 18 hrs by CLSI disc diffusion method; assay type: functional; procedure, shortened: as §1
Escherichia coli [11] = assay: Antibacterial activity against Escherichia coli ATCC 25922 measured after 18 hrs by CLSI broth dilution method; assay type: functional; conditions: ATCC 25922, 18 h; procedure, shortened: as §2
Proteus mirabilis [12] = assay: Antibacterial activity against Proteus mirabilis ATCC 12453 measured after 18 hrs by CLSI broth dilution method; assay type: functional; conditions: ATCC 12453, 18 h; procedure, shortened: as §2
Enterobacter cloacae [13] = assay: Antibacterial activity against Enterobacter cloacae DSM 6234 measured after 18 hrs by CLSI broth dilution method; assay type: functional; conditions: DSM 6234, 18 h; procedure, shortened: as §2
[14] = system: Bordetella bronchiseptica; assay: Antibacterial activity against Bordetella bronchiseptica ATCC 4617 measured after 18 hrs by CLSI broth dilution method; assay type: functional; conditions: ATCC 4617, 18 h; procedure, shortened: as §2
Acinetobacter baumannii [15] = assay: Antibacterial activity against Acinetobacter baumannii ATCC 19606 measured after 18 hrs by CLSI broth dilution method; assay type: functional; conditions: ATCC 19606, 18 h; procedure, shortened: as §2
[16] = system: Stenotrophomonas maltophilia; assay: Antibacterial activity against Stenotrophomonas maltophilia ATCC 13637 measured after 18 hrs by CLSI broth dilution method; assay type: functional; conditions: ATCC 13637, 18 h; procedure, shortened: as §2
Escherichia coli [17] = assay: Antibacterial activity against Escherichia coli ATCC 25922 assessed as diameter of zone inhibition measured after 18 hrs by CLSI disc diffusion method; assay type: functional; procedure, shortened: as §1
Proteus mirabilis [18] = assay: Antibacterial activity against Proteus mirabilis ATCC 12453 assessed as diameter of zone inhibition measured after 18 hrs by CLSI disc diffusion method; assay type: functional; procedure, shortened: as §1
Enterobacter cloacae [19] = assay: Antibacterial activity against Enterobacter cloacae DSM 6234 assessed as diameter of zone inhibition measured after 18 hrs by CLSI disc diffusion method; assay type: functional; procedure, shortened: as §1
Pseudomonas aeruginosa [20] = assay: Antibacterial activity against Pseudomonas aeruginosa ATCC 27853 assessed as diameter of zone inhibition measured after 18 hrs by CLSI disc diffusion method; assay type: functional, organism-based; procedure, shortened: as §1
Acinetobacter baumannii [21] = assay: Antibacterial activity against Acinetobacter baumannii ATCC 19606 assessed as diameter of zone inhibition measured after 18 hrs by CLSI disc diffusion method; assay type: functional; procedure, shortened: as §1
[22] = system: Stenotrophomonas maltophilia; assay: Antibacterial activity against Stenotrophomonas maltophilia ATCC 13637 assessed as diameter of zone inhibition measured after 18 hrs by CLSI disc diffusion method; assay type: functional; procedure, shortened: as §1
Burkholderia cepacia = assay: Antibacterial activity against Burkholderia cepacia ATCC 25416 assessed as diameter of zone inhibition measured after 18 hrs by CLSI disc diffusion method; assay type: functional; procedure, shortened: as §1
[23] = system: Bordetella bronchiseptica; assay: Antibacterial activity against Bordetella bronchiseptica ATCC 4617 assessed as diameter of zone inhibition measured after 18 hrs by CLSI disc diffusion method; assay type: functional; procedure, shortened: as §1
Enterobacter cloacae [24] = assay: Antibacterial activity against Enterobacter cloacae DSM 6234 assessed as fold reduction of MIC in presence of efflux pump inhibitor PAbetaN incubated for 18 hrs by broth microdilution method; assay type: functional
Procedure, shortened: (§5)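 MICs determined with and without PAβN at 50 mg/L in Mueller-Hinton broth containing 1 mM MgSO₄. 2-fold serial dilutions per CLSI. Fold change taken from the paired MICs after 35 °C, 18 h.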

Pseudomonas aeruginosa [25] = assay: Antibacterial activity against Pseudomonas aeruginosa ATCC 27853 assessed as fold reduction of MIC in presence of efflux pump inhibitor PAbetaN incubated for 18 hrs microdilution method; assay type: functional; procedure, shortened: as §5
[26] = system: Stenotrophomonas maltophilia; assay: Antibacterial activity against Stenotrophomonas maltophilia ATCC 13637 assessed as fold reduction of MIC in presence of efflux pump inhibitor PAbetaN incubated for 18 hrs by broth microdilution method; assay type: functional; procedure, shortened: as §5

MIC (Serratia marcescens) [µg/mL]	pKa [2]	MIC (Candida albicans [3]) [µg/mL]	MIC (Candida parapsilosis) [µg/mL]	MIC (Candida tropicalis) [µg/mL]	MIC (Pichia kudriavzevii [4]) [µg/mL]	MIC (Staphylococcus aureus [8]) [µg/mL]	MIC (Enterococcus faecium [9]) [µg/mL]	MIC (Escherichia coli [11]) [µg/mL]	MIC (Proteus mirabilis [12]) [µg/mL]	MIC (Enterobacter cloacae [13]) [µg/mL]	MIC [14] [µg/mL]	Structure (SMILES)	diameter of the inhibition zone (DIZ) (Staphylococcus aureus [1]) [mm]	diameter of the inhibition zone (DIZ) (Candida albicans [5])	diameter of the inhibition zone (DIZ) [6]	diameter of the inhibition zone (DIZ) (Pichia kudriavzevii [7])	diameter of the inhibition zone (DIZ) (Saccharomyces cerevisiae)	diameter of the inhibition zone (DIZ) (Enterococcus faecalis)	diameter of the inhibition zone (DIZ) (Enterococcus faecium [10])	diameter of the inhibition zone (DIZ) (Bacillus subtilis) [mm]	also measured
> 400	5.4	400 (≈ 1790 µM)	400 (≈ 1790 µM)	200 (≈ 893 µM)	> 400	25 (≈ 112 µM)	200 (≈ 893 µM)	> 400	> 400	> 400	> 400	C[Si]1(C)OB(O)c2ccc(C=O)c(F)c21	21	inactive	inactive	inactive	inactive	inactive	inactive	22	MIC (Acinetobacter baumannii [15]): > 400 µg/mL; MIC [16]: > 400 µg/mL; diameter of the inhibition zone (DIZ) (Escherichia coli [17]): inactive; diameter of the inhibition zone (DIZ) (Proteus mirabilis [18]): inactive; diameter of the inhibition zone (DIZ) (Enterobacter cloacae [19]): inactive; diameter of the inhibition zone (DIZ) (Pseudomonas aeruginosa [20]): inactive; diameter of the inhibition zone (DIZ) (Acinetobacter baumannii [21]): inactive; diameter of the inhibition zone (DIZ) [22]: inactive; diameter of the inhibition zone (DIZ) (Burkholderia cepacia): inactive; diameter of the inhibition zone (DIZ) [23]: inactive; fold change (FC) (Enterobacter cloacae [24]): 16; fold change (FC) (Pseudomonas aeruginosa [25]): 4; fold change (FC) [26]: 16
> 400	6.8	50 (≈ 234 µM)	100 (≈ 467 µM)	0.78 (≈ 3.64 µM)	50 (≈ 234 µM)	50 (≈ 234 µM)	200 (≈ 934 µM)	> 400	400 (≈ 1870 µM)	> 400	400 (≈ 1870 µM)	C[Si]1(C)OB(O)c2cc(F)c(F)cc21	34	16 mm	30 mm	17 mm	57 mm	inactive	inactive	25	MIC (Acinetobacter baumannii [15]): > 400 µg/mL; MIC [16]: 400 µg/mL (≈ 1870 µM); diameter of the inhibition zone (DIZ) (Escherichia coli [17]): inactive; diameter of the inhibition zone (DIZ) (Proteus mirabilis [18]): inactive; diameter of the inhibition zone (DIZ) (Enterobacter cloacae [19]): inactive; diameter of the inhibition zone (DIZ) (Pseudomonas aeruginosa [20]): inactive; diameter of the inhibition zone (DIZ) (Acinetobacter baumannii [21]): inactive; diameter of the inhibition zone (DIZ) [22]: 14 mm; diameter of the inhibition zone (DIZ) (Burkholderia cepacia): inactive; diameter of the inhibition zone (DIZ) [23]: inactive; fold change (FC) (Enterobacter cloacae [24]): 32; fold change (FC) (Pseudomonas aeruginosa [25]): 8; fold change (FC) [26]: 16
